# Calls of active or inactive are those of the source. No cut-off for these calls is given here.
# Columns and labels:
# Escherichia coli [1] = experiment: Inhibition of transglycosylase activity of Escherichia coli PBP1b assessed as remaining activity at 500 uM incubated for 30 mins by continous fluorescence assay
# Summary of the method: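 Continuous fluorescence TG assay at 30 °C with purified E. coli PBP1b (100 nM) and dansyl-lipid II (10 µM) plus 1 U muramidase (Cellosyl). Fluorescence (ex 355/em 536 nm) read for 30 min. Relative activity measured with compound at 500 µM.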
# Staphylococcus aureus [2] = experiment: Antibacterial activity against methicillin-resistant Staphylococcus aureus ATCC 43300 assessed as no visual turbidity by broth microdilution method; assay type: functional
# Summary of the method: (§1)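 Mueller-Hinton broth microdilution per EUCAST/CLSI, 200 µL final volume. Compounds taken from 10 mg/mL DMSO stocks and diluted 20-fold in broth just before use. Inoculum was colonies from overnight plates, adjusted to 0.5 McFarland (about 1.10^8 CFU/mL) in 0.085% NaCl, then diluted 100-fold in broth. MIC was the lowest dilution with no visible turbidity.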
# Escherichia coli [3] = experiment: Antibacterial activity against Escherichia coli ATCC 8739 assessed as no visual turbidity by broth microdilution method; assay type: functional
# Summary of the method: (§2)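 Broth microdilution in Mueller-Hinton broth following the EUCAST/CLSI procedure. Compounds were made as 10 mg/mL DMSO stocks, diluted 20-fold in broth just before use. Inoculum: colonies suspended to 0.5 McFarland (~1×10^8 CFU/mL) in 0.085% NaCl, then diluted 100-fold in broth. MIC is the lowest dilution with no visible turbidity.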
# Staphylococcus aureus [4] = experiment: Antibacterial activity against Staphylococcus aureus ATCC 25923 assessed as no visual turbidity by broth microdilution method; assay type: functional; summary of the method: as §1
# [5] = Inhibition of transglycosylase activity of Escherichia coli PBP1b incubated for 30 mins by continous fluorescence assay
# Enterococcus faecium = experiment: Antibacterial activity against Enterococcus faecium ATCC 19434 assessed as no visual turbidity by broth microdilution method; assay type: functional; summary of the method: as §2
# HEK293 = experiment: Cytotoxicity against HEK293 cells assessed as reduction in cell viability at 8 ug/ml after 24 hrs by MTS assay; assay type: cell-based; conditions: human, hek293, 24 h
# Summary of the method: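 HEK293 cells grown in DMEM with 10% FBS, 2 mM glutamine and penicillin/streptomycin at 37 °C, 5% CO2. Cells seeded at 2×10^4 per well and allowed to adhere 24 h. Compound added at 8 µg/mL final from an 8 mg/mL DMSO stock, with vehicle controls, in triplicate for 24 h. Metabolic activity read by MTS (CellTiter 96 AQueous One).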
# [6] = Binding affinity to lipid2 in carboxyfluorescein loaded DOPC large unilamellar vesicle assessed as inhibition of nisin-induced carboxyfluorescein leakage at 3 uM preincubated for 2 mins followed by nisin addition measured after 50 secs
# Summary of the method: (§3)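 DOPC LUVs (200-nm extrusion) containing 0.1 mol% lipid II and loaded with 50 mM CF, used at 20 µM lipid in 10 mM Tris, 150 mM NaCl, pH 7.5. Compound (from 1 mM DMSO stock) preincubated 2 min, then 20 nM nisin added. Leakage read at ex 492/em 516 nm and normalized to Triton X-100 total release. Residual nisin activity at 50 s is expressed relative to a no-compound control; run in triplicate.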
# [7] = Binding affinity to lipid2 in carboxyfluorescein loaded DOPC large unilamellar vesicle assessed as inhibition of nisin-induced carboxyfluorescein leakage at 1.5 uM preincubated for 2 mins followed by nisin addition measured after 50 secs; summary of the method: as §3
# [8] = Inhibition of Enterococcus hirae PBP2 transglycosylase activity after 30 mins by continous fluorescence assay
# [9] = target: T1, Penicillin-binding protein 2 (Staphylococcus aureus, UniProt Q53729); experiment: Inhibition of Staphylococcus aureus PBP2 transglycosylase activity after 30 mins by continous fluorescence assay
# T1 sequence (Q53729 whole entry): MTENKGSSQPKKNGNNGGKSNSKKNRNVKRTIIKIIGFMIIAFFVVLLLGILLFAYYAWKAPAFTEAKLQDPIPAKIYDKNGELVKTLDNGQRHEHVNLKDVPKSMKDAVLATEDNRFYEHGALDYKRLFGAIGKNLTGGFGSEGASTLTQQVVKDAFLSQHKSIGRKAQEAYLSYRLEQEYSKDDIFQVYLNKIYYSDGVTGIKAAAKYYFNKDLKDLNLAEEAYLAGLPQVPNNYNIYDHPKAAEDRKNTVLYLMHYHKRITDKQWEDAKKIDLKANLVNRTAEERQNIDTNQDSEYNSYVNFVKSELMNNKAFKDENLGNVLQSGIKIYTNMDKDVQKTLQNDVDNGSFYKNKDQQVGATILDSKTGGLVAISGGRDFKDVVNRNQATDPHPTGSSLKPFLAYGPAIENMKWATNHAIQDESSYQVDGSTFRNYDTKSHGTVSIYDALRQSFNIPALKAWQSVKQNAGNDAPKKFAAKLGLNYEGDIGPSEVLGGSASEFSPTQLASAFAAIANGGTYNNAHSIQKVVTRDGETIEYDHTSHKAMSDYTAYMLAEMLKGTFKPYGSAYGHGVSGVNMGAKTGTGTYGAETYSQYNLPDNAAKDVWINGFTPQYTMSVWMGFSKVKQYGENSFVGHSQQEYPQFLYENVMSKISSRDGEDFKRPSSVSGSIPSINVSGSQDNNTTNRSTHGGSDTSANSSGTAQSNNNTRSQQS
# [10] = Inhibition of Thermotoga maritima PBP1A transglycosylase activity after 30 mins by continous fluorescence assay
# [11] = Inhibition of Staphylococcus aureus mtgA after 30 mins by continous fluorescence assay
Compound,Activity (Escherichia coli [1]) [%],MIC (Staphylococcus aureus [2]) [µM],MIC (Escherichia coli [3]) [µM],MIC (Staphylococcus aureus [4]; read-out: MIC) [µM],IC50 [5] [µM],MIC (Enterococcus faecium) [µM],other results
NCCc1cn(Cc2ccc(F)cc2)c2ccccc12,97,–,–,–,–,–,–
NCCc1cn(Cc2ccc(F)c(F)c2)c2ccccc12,62,397,198,198,> 250,198,–
COc1ccc2c(c1)c(CCN)cn2Cc1ccc(Cl)c(Cl)c1.Cl,24,83,166,83,193,83,Activity (HEK293): Toxic
NCCc1cn(Cc2cccc(Cl)c2)c2ccccc12,54,100,100,100,> 250,100,–
N#Cc1cccc(Cn2cc(CCN)c3ccccc32)c1,94,–,–,–,–,–,–
COc1cccc(Cn2cc(CCN)c3ccccc32)c1,86,–,–,–,–,–,–
COc1ccc(Cn2cc(CCNC(=N)N)c3ccccc32)cc1,67,–,–,–,–,–,–
N=C(N)NCCc1cn(Cc2ccccc2)c2ccccc12,73,–,–,–,–,–,–
CSc1ccc2c(c1)c(CCN)c(C)n2Cc1ccc(Cl)c(Cl)c1 [listing 1 of 3 here],1,–,–,–,–,–,–
COc1ccc2c(c1)c(CCN)c(C)n2Cc1ccc(Cl)c(Cl)c1.Cl,5,40,20,20,104,20,Activity (HEK293): Toxic
NCCc1cn(Cc2ccccc2)c2ccccc12,93,–,–,–,–,–,–
COc1ccc(Cn2cc(CCN)c3ccccc32)cc1,80,–,–,–,–,–,–
COc1ccc2c(c1)c(CCNC(=N)N)c(C)n2Cc1ccc(Cl)c(Cl)c1.Cl,4,9.1,72,9.1,39,9.1,Activity (HEK293): Non-toxic; inhibition [6]: > 90%; Activity [7]: Active
COc1ccccc1Cn1cc(CCN)c2ccccc21,96,–,–,–,–,–,–
COc1ccc2c(c1)c(CCN)c(C)n2Cc1ccc(C#N)cc1,118,–,–,–,–,–,–
Cl.N=C(N)NCCc1cn(Cc2ccc(F)c(F)c2)c2ccccc12,10,88,44,44,97,88,Activity (HEK293): Non-toxic

Compound,Activity (Escherichia coli [1]) [%],MIC (Staphylococcus aureus [2]) [µM],MIC (Escherichia coli [3]) [µM],MIC (Staphylococcus aureus [4]; read-out: MIC) [µM],IC50 [5] [µM],MIC (Enterococcus faecium) [µM],other results
COc1ccc2c(c1)c(CCN)cn2Cc1ccc(F)c(F)c1,88,–,–,–,–,–,–
COc1ccccc1Cn1cc(CCNC(=N)N)c2ccccc21,29,89,> 356,89,> 250,44,–
Cl.NCCc1cn(Cc2ccc(Cl)c(Cl)c2)c2ccccc12,15,45,45,45,103,11,Activity (HEK293): Toxic
Cl.N=C(N)NCCc1cn(Cc2ccc(Cl)c(Cl)c2)c2ccccc12,1,20,40,20,51,10,Activity (HEK293): Non-toxic
COc1ccc2c(c1)c(CCN)c(C)n2Cc1ccccc1,75,–,–,–,–,–,–
COc1ccc2c(c1)c(CCNC(=N)N)cn2Cc1ccc(F)c(F)c1,28,162,81,81,> 250,324,–
COc1cccc(Cn2cc(CCNC(=N)N)c3ccccc32)c1,55,146,73,73,> 250,293,–
CSc1ccc2c(c1)c(CCN)c(C)n2Cc1ccccc1,31,184,369,92,> 250,92,–
COc1ccc2c(c1)c(CCNC(=N)N)cn2Cc1ccc(Cl)c(Cl)c1.Cl,9,19,37,19,50,19,Activity (HEK293): Non-toxic; Activity [7]: Active
N=C(N)NCCc1cn(Cc2cccc(Cl)c2)c2ccccc12,15,145,145,145,166,73,–
N=C(N)NCCc1cn(Cc2ccc(F)cc2)c2ccccc12,42,369,184,92,> 250,184,–
N#Cc1cccc(Cn2cc(CCNC(=N)N)c3ccccc32)c1,79,–,–,–,–,–,–
CSc1ccc2c(c1)c(CCN)c(C)n2Cc1ccc(Cl)c(Cl)c1 [listing 2 of 3 here],–,–,–,–,21,–,–
COc1ccc2c(c1)c(CCN)c(C)n2Cc1ccc(F)c(F)c1,28,174,174,174,> 250,174,–
COc1ccc2c(c1)c(CCN)cn2Cc1ccc(C#N)cc1,105,–,–,–,–,–,–
CSc1ccc2c(c1)c(CCN)c(C)n2Cc1ccc(Cl)c(Cl)c1 [listing 3 of 3 here],–,9.6,616,–,29,76,IC50 [8]: 33 µM; Activity (HEK293): Toxic; IC50 [9]: 20.7 µM; IC50 [10]: 56 µM; IC50 [11]: 27 µM; MIC (Staphylococcus aureus [4]): 16 µg/mL

# — ChEMBL document CHEMBL3745642, “Structure-Activity Relationships of Novel Tryptamine-Based Inhibitors of Bacterial Transglycosylase” (J Med Chem, 2015)
